To fix the notation:
B1: tRNA (parent)
chain: GUUCCGUUGGCGUAAUGGUAACGCGUCUCCCUCCUAAGGAGAAGACUGCGGGUUCGAGUCCCGUACGGAACG

Variants at the floor of the assay were thinned out.

In this series the parent is B1. As to the kind of experiment: yeast fitness relative to wild type (ratio to wild type); higher = fitter; tRNA-Arg(CCU), competitive growth, 37 C, YPD. The method in brief: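 Genotype frequency changes were the basis for Darwinian fitness relative to wild type. The frequencies came from 100-nucleotide paired-end sequencing of gene amplicons from the start population and each end population of pooled yeast strains with tRNA-Arg(CCU) gene variants at the native locus. Competition ran in YPD at 37°C for 24 hours in six replicates, genotypes needed ≥ 100 starting reads, and estimates < 0.5 were set to 0.5.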
As to GUUUCGUUGGCGUAAUGGUAACGCGACUCCGUCCUAAGGAGAAGACUGCGGGUUCGAGUCCCGUACGGAACG [C4U U26A C31G], the yeast fitness is 0.603.

As for GUUUCGUUGGCGUAAUGGUAACGCGUCUCCCACCUAAGGAGAAGACUGCGGGUUCGAGUCCCGGACGGAACG [C4U U32A U64G], the yeast fitness is ≤ 0.5.

For GUUUCGUUGGCGUAACGGUAACGCGUCUCCCUCCUAAGGAGAAGACUGCGGGUUCGAGUCUCGUACGGAACG [C4U U16C C61U], the yeast fitness came to 0.737.

GUUUCGUUGGCGUAAUGGAAACGCGUCUCCCUCCUAAGGAGAAGACUGCAGGUUCGAGUCCCGUACGUAACG [C4U U19A G50A G68U]: the yeast fitness is ≤ 0.5.

As to GUUUCGUUGGCGUAAUGGUAACGCGUCGCCCUCCUAAAGAGAGGAAUGUGGGUUCGAGUCCCGUACGGAACG [C4U U28G G38A A43G C46A C49U], the yeast fitness worked out at 0.608.

GUUUCGUUGGCGUAAUGGUAACGCGUCUCCCACCUAAGGAGAAGACUGCGGGUUCGCGUCCCGUACGGAACG [C4U U32A A57C]: the yeast fitness was ≤ 0.5.

With GUUUCGUUGGCGUAAUGGCAACGCGUCUACCUCCUAAGGAGAAGACUGCGGGUUCGAGUCCCGUACGGAUCG [C4U U19C C29A A70U], the yeast fitness came out at 0.632.

Regarding GUUUCGUUGGCGUAAUGGUAACGCGUCCCCCUCCUAAGGAGAAGACUGGGGGUUCGAGUCUCGUACGGAACG [C4U U28C C49G C61U], the yeast fitness was ≤ 0.5.

As to GUUUCGUUGGCGUAAUGGUAACGCGACUCCCUCCUAAGGAGAAGACUGCGGGUUCGAGUCCCGUACGGUACG [C4U U26A A69U], the yeast fitness is 0.641.

On to GUUUCGUUGGCGUAAUGGUAACGCGUCCCACUCCUAAGGAGAAGACUGCGGGUUCGAGUCCCGUACGGAACG [C4U U28C C30A], for which the yeast fitness turned out to be 0.755.

GUUUCGUUGGCGUAACGGUAACGCGUCUCCCUCCUAAGGAGGAGACUGCGGGUUCGAGUCCCGUACGGAACG [C4U U16C A42G]: the yeast fitness was determined as 0.72.

For the variant GUUUCGUUGGCGUAACGGUAACGCGUCUCCCUCCUAAGGAGCAGACUGCGGGUUCGAGUCCCGUACGGAACG [C4U U16C A42C], the yeast fitness amounted to 0.579.

For GUUUCGUUGGCGUAAUGGCAACGCGUCUCCAUCCUAAGGACAAGACUGCGGGUUCGAGUCCCGUACGGAACG [C4U U19C C31A G41C], the yeast fitness is 0.53.

Regarding GUUUCGUUGGCGUAAUGGUAACGCGGCUCCCUCCUAAGGAGAAGACUGCGGGUUCGAGUCCGGUACGGAUCG [C4U U26G C62G A70U], the yeast fitness was ≤ 0.5.

Consider GUUUCGUUGGCGUAAUGGUAACGCGUCUCCCACCUAAGGAGAAGACUGCGGGUUCGACUCCCGUACGGAACG [C4U U32A G58C], for which the yeast fitness worked out at 0.592.

In the case of GUUUCGUUGGCGUAAGGGUAACGCGUCUCCCUCCUAAGGAGAAGACUGCGGGUUCGAGUCCCGUACGGAACG [C4U U16G], the yeast fitness worked out at 1.05.

Regarding GUUUCGUUGGCGUAACGGUAACGCGUCUCCCUCCUAAGGAGAAGACUGCGGGUUCGAGUCCCGUACGGAACG [C4U U16C], the yeast fitness was 1.02.

In the case of GUUUCGUUGGCGUAAUGGUAACGCGUCUCCCUCCUAAGGAGAAGACAGCGGGUUCGAGUCCCGUACGGAACG [C4U U47A], the yeast fitness came to 0.86.

For the variant GUUUCGUUGGCGUAAUGGUAACGCGUCUCCCUCCUAAGGAGAAGACCGCGGGUUCGAGUCCCGUACGGAACG [C4U U47C], the yeast fitness turned out to be 1.06.

Take GUUUCGUUGGCGUAAUGGUAACGCGUCUCCCUCCUAAGGAGAAGACGGCGGGUUCGAGUCCCGUACGGAACG [C4U U47G]: the yeast fitness was determined as 0.616.

With GUUUCGUUGGCGUAACGGUAACGCGUCUCCCUCCUAAGGAGAAGACUGCGGGUUCGAGUCCCGUACGGCACG [C4U U16C A69C], the yeast fitness came to 0.774.

As for GUUUCGUUGGCGUAAUGGUAACGCGUCUCCCUCCAAAGGAGAACACUGCGGGUUCGAGUCCCGUACGGAACG [C4U U35A G44C], the yeast fitness came to 0.58.

Take GUUUCGUUGGCGUAAUGGUAACGCGUCUCCCUCCUAAGGAGAAGACCGCGGGUUCGAGUCCCGUAUGGAACG [C4U U47C C66U]: the yeast fitness stood at 0.766.

Consider GUUUCGUUGGCGUAAUGGUAACGCGGCUCCCUCCUAAGGAGAAGACUGCGGGUUCGAGCCCAGUACGGAACG [C4U U26G U59C C62A], for which the yeast fitness turned out to be 0.679.

In the case of GUUUCGUUGGCGUAAUGGUAACGCGACUCCCUCCUAGGGAGAAGACUGCGGGUUCGAGUCCCGUACGGAACG [C4U U26A A37G], the yeast fitness is ≤ 0.5.

GUUUCGUUGGCGUAAUGGUAACGCGCUUCCCUCCUAAGGAGAAGACUGCGGGUUCGAGUCCCGUACGGAACG [C4U U26C C27U]: the yeast fitness was 0.678.

GUUUCGUUGGCGUAAUGGUAACGCGGCUUCCUCCUAAGGAGAAGACUGCGGGUUCGAGUCCCGUUCGGAACG [C4U U26G C29U A65U]: the yeast fitness was ≤ 0.5.

For GUUUCGUUGGCGUAAGGGUAACGCGUCUCCCUCCUAAGGAGAAGACUGCGGGUUCGAGUCCCGUACGGCACG [C4U U16G A69C], the yeast fitness worked out at 0.645.

With GUUUCGUUGGCGUAAUGGUAACGCGUCCCCCUCCUAAGGAGAAGACUGGGGGUUCGAGUCCCGUACGGAACG [C4U U28C C49G], the yeast fitness is 0.598.

On to GUUUCGUUGGCGUAAUGGUAACGCGGCUUCCUCCUAAGGAGAAGACCGCGGGUUCGAGUCCCGUUCGGAACG [C4U U26G C29U U47C A65U], for which the yeast fitness was ≤ 0.5.

With GUUUCGUUGGCGUAACGGUAACGUGUCUCCCUCCUAAGGAGAAGACUGCGGGUUCGAGUCCCGUACGGAACG [C4U U16C C24U], the yeast fitness was determined as 0.675.

GUUUCGUUGGCGUAAUGGUAACGCGUCGCCCUCCUAAGGAGAAGACUGCGGGUUCGGGUCCCGUACGGCACG [C4U U28G A57G A69C]: the yeast fitness is ≤ 0.5.

Turning to GUUUCGUUGGCGUAAUGGUAACGCGUCUCCCUCCUAAGGAGAAGACAGCGGGUUCGAGUCACGUACGGAACG [C4U U47A C61A], the yeast fitness stood at 0.93.

For the variant GUUUCGUUGGCGUAAUGGAAACGCGUCUCGCUCCUCAGGAGAAGACUGCGGGUUCGAGUCCCGUAAGCAACG [C4U U19A C30G A36C C66A G68C], the yeast fitness was ≤ 0.5.

In the case of GUUUCGUUGGCGUAAUGGUAACGCGUCCCCCUCCUAACGAGAAGACUGCGGGUUCGAGUCUCGUACGGAACG [C4U U28C G38C C61U], the yeast fitness was ≤ 0.5.

With GUUUCGUUGGCGUAAUGGUAACGCGUCUCCCACCUAAGGAGAAGACUGCGGCUUUGAGUCCCGUAUGGAACG [C4U U32A G52C C55U C66U], the yeast fitness is ≤ 0.5.

As for GUUUCGUUGGCGUAAAGGUAACGCGUCUCCCUCCUAAGGUGAAGACUGCGGGUUCGAGUCCCGUACGGAACG [C4U U16A A40U], the yeast fitness worked out at 0.666.

For the origin of these results see the RNAGym collection of RNA variant scans (doi:10.1126/science.aae0568).
